Laboratory results from PMC8791284 (SLAS discovery : advancing life sciences R & D, 2021).

Legend:
[1] = tested on: CDK9 (Ser2-RNA polymerase II phosphorylation); experiment: Western blot of phospho-Ser2 RNA polymerase II in KRAS^G12D MEFs; assay type: cell-based, mouse; settings: 6 h, 0.1, 1 and 10 μM
[2] = tested on: KRAS^G12D-expressing MEFs; experiment: ATP-based cell viability assay; set-up: species or system mouse; settings: Suppl. Fig. S3
In short: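 KRAS^G12D- and HRAS^WT-expressing mouse embryonic fibroblasts are dispensed onto plates pre-spotted with test compound from 10 mM stocks. Test compound is used at 5 μM final for the primary screen, or as serial dilutions for dose–response. After 72 h, CellTiter-Glo reagent is added, incubated 15 min, and luminescence is read. Each plate is checked by Z' factor and carries a reference HSP-90 inhibitor dose–response.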

[3] = tested on: BRAF^V600E-expressing MEFs; experiment: Cell proliferation assay, BRAF^V600E MEFs; assay type: cell-based, mouse; settings: versus other MEF panel lines, Fig. 1E

CC(C)(C)c1cnc(CSc2cnc(NC(=O)C3CCNCC3)s2)o1 [SNS032]
phosphorylation level of Ser2-RNA polymerase II [1]: diminished the Ser2 phosphorylation level in a dose-dependent manner
sensitivity of KRAS^G12D MEFs versus HRAS^WT MEFs in cell viability assay [2]: more sensitive

CC(C)(C)c1nc(-c2cccc(NS(=O)(=O)c3c(F)cccc3F)c2F)c(-c2ccnc(N)n2)s1 [dabrafenib]
specific activity against BRAF^V600E-expressing MEFs [3]: showed specific activity

CCCS(=O)(=O)Nc1ccc(F)c(C(=O)c2c[nH]c3ncc(-c4ccc(Cl)cc4)cc23)c1F [vemurafenib]
specific activity against BRAF^V600E-expressing MEFs [3]: showed specific activity
